ChEMBL document CHEMBL1125485, “Inhibitors of blood platelet cAMP phosphodiesterase. 2. Structure-activity relationships associated with 1,3-dihydro-2H-imidazo[4,5-b]quinolin-2-ones substituted with functionalized side chains” (J Med Chem, 1992)

Assays:
[1] = target: cGMP-dependent 3',5'-cyclic phosphodiesterase (Homo sapiens, UniProt O00408); assay: Inhibition of human platelet PDE by inhibiting cyclic Guanosine monophosphate (cGMP) hydrolysis
[2] = species on record: Oryctolagus cuniculus; assay: Inhibition of platelet aggregation using collagen as activating agent in rabbit platelet rich plasma (PRP); type: functional
Procedure, shortened: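 Rabbit platelet-rich plasma, aggregation triggered by ADP or collagen after 3 min preincubation of PRP with drug. Single or duplicate determinations, reference agent included.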

[3] = target: Phosphodiesterase 3 (Homo sapiens, UniProt Q14432+Q13370); assay: Inhibition of human platelet PDE by inhibiting cyclic Adenosine monophosphate (cAMP) hydrolysis
[4] = species on record: Rattus norvegicus; assay: Oral efficacy in rats using the ex vivo aggregatory protocol; type: functional
Procedure, shortened: (§1)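 Rats given compound orally, then ADP-induced platelet aggregation measured ex vivo.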

[5] = tested on: Rattus norvegicus; assay: Percent inhibition of oral efficacy in rats using the ex vivo aggregatory protocol at 10 mg/kg; type: functional; procedure, shortened: as §1

Sequence of cGMP-dependent 3',5'-cyclic phosphodiesterase (O00408 whole entry): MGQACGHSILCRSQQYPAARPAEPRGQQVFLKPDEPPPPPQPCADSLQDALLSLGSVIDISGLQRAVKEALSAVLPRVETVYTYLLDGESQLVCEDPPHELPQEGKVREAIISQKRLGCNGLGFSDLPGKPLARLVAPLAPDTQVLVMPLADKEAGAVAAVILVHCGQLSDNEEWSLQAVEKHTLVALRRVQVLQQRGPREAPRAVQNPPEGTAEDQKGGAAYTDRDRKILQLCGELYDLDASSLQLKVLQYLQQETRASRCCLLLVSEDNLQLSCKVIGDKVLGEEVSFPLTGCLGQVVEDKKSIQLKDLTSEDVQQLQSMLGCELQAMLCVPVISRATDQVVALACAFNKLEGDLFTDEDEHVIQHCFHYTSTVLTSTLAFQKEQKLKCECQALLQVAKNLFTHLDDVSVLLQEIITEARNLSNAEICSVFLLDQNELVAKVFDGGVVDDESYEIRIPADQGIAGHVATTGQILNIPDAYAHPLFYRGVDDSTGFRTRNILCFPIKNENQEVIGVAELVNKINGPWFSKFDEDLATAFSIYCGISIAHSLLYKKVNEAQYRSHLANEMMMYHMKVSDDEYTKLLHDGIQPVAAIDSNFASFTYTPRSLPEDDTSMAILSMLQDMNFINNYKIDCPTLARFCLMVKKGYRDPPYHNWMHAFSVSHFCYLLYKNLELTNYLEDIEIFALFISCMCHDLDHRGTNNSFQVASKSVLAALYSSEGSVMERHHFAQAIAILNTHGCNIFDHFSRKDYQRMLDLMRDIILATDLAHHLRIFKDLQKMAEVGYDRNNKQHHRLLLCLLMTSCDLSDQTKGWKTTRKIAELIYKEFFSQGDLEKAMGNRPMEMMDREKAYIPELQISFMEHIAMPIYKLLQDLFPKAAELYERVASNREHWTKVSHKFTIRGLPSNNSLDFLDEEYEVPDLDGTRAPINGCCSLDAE

Cn1c(O)nc2nc3ccc(OCCCC(=O)N4CCCCC4)cc3cc21
IC50 [1]: 60000 nM | EC50 [2]: 2440 nM

O=C(O)CCCOc1ccc2c(c1)CN1CC(=O)NC1=N2
EC50 [2]: 3460 nM | IC50 [3]: 40 nM

CC(=O)CCCOc1ccc2[nH]c3nc(O)nc-3cc2c1
EC50 [2]: 70 nM | IC50 [3]: 80 nM

OCC(O)COc1ccc2[nH]c3nc(O)nc-3cc2c1 (stereo unspecified)
EC50 [2]: 64 nM | IC50 [3]: 20 nM

CC(=O)OCCCOc1ccc2[nH]c3nc(O)nc-3cc2c1
EC50 [2]: 30 nM | IC50 [3]: 100 nM

CCOC(=O)C1CCN(C(=O)CCCOc2ccc3[nH]c4nc(O)nc-4cc3c2)CC1
ED50 [4]: 9.6 mg/kg | IC50 [1]: 100000 nM | EC50 [2]: 90 nM | IC50 [3]: 5 nM

NC(=O)CCCOc1ccc2[nH]c3nc(O)nc-3cc2c1
IC50 [1]: > 100000 nM | EC50 [2]: 2520 nM | IC50 [3]: 8 nM

OCCCOc1ccc2[nH]c3nc(O)nc-3cc2c1
IC50 [1]: 50000 nM | EC50 [2]: 150 nM | IC50 [3]: 9 nM

COC(=O)CCCCc1ccc2[nH]c3nc(O)nc-3cc2c1
inhibition in vivo at 10 mg/kg [5]: 29% | ED50 [4]: > 10 mg/kg | EC50 [2]: 270 nM | IC50 [3]: 900 nM

Cn1c(O)nc2nc3ccc(OCCCC(=O)O)cc3cc21
ED50 [4]: > 10 mg/kg | IC50 [1]: 10000 nM | EC50 [2]: > 106000 nM | IC50 [3]: 600 nM

CCOC(=O)CCCOc1ccc2[nH]c3nc(O)nc-3cc2c1
EC50 [2]: 20 nM | IC50 [3]: 20 nM

CN(C(=O)CCCCOc1ccc2nc3[nH]c(=O)[nH]c3cc2c1)C1CCCCCC1
IC50 [1]: 5000 nM | EC50 [2]: 2 nM | IC50 [3]: 0.4 nM

O=C(O)CN(C(=O)CCCOc1ccc2[nH]c3nc(O)nc-3cc2c1)C1CCCCC1
EC50 [2]: 460 nM | IC50 [3]: 0.3 nM

O=C(CCCOc1ccc2nc3[nH]c(=O)[nH]c3cc2c1)NC1CCCCC1
inhibition in vivo at 10 mg/kg [5]: 31% | IC50 [1]: > 100000 nM | EC50 [2]: 7 nM

OCCCc1ccc2[nH]c3nc(O)nc-3cc2c1
EC50 [2]: 410 nM | IC50 [3]: 60 nM

O=C(O)CCCCc1ccc2[nH]c3nc(O)nc-3cc2c1
IC50 [1]: 10000 nM | EC50 [2]: 21000 nM | IC50 [3]: 20 nM

N#CCCCCOc1ccc2[nH]c3nc(O)nc-3cc2c1
EC50 [2]: 130 nM | IC50 [3]: 100 nM

COC(=O)CCCCOc1ccc2nc3nc(O)n(C)c3cc2c1
IC50 [1]: 100000 nM | IC50 [3]: 5000 nM

CCOC(=O)CN(C(=O)CCCOc1ccc2[nH]c3nc(O)nc-3cc2c1)C1CCCCC1
IC50 [1]: 3000 nM | EC50 [2]: 9 nM | IC50 [3]: 2 nM

Cn1c(O)nc2nc3ccc(OCCCS(=O)(=O)c4ccccc4)cc3cc21
EC50 [2]: 15100 nM | IC50 [3]: 300 nM

O=C(CCCCc1ccc2[nH]c3nc(O)nc-3cc2c1)NC1CCCCC1
EC50 [2]: 190 nM | IC50 [3]: 300 nM

CN(C(=O)CCCCc1ccc2[nH]c3nc(O)nc-3cc2c1)C1CCCCC1
EC50 [2]: 26 nM | IC50 [3]: 40 nM

O=C(CCCCc1ccc2[nH]c3nc(O)nc-3cc2c1)NC12C[C@H]3C[C@@H](C1)C[C@@H](C2)C3
EC50 [2]: 300 nM | IC50 [3]: 6 nM

Oc1nc2cc3cc(OCCCc4nnn[nH]4)ccc3[nH]c-2n1
EC50 [2]: 1580 nM | IC50 [3]: 3 nM

COC(=O)CCCOc1ccc2nc3c(cc2c1)nc(O)n3C
EC50 [2]: 170 nM | IC50 [3]: 2000 nM

CN(C(=O)CCCOc1ccc2[nH]c3nc(O)nc-3cc2c1)C1CCCCCC1
EC50 [2]: 5 nM

O=C(CCCOc1ccc2nc3[nH]c(=O)[nH]c3cc2c1)N1CCOCC1
IC50 [1]: 40000 nM | EC50 [2]: 20 nM

Oc1nc2cc3cc(OCCCCc4nnnn4C4CCCCC4)ccc3[nH]c-2n1
inhibition in vivo at 10 mg/kg [5]: 44% | IC50 [1]: > 100000 nM | EC50 [2]: 45 nM | IC50 [3]: 4 nM

CC(=O)OCCOc1ccc2[nH]c3nc(O)nc-3cc2c1
EC50 [2]: 70 nM | IC50 [3]: 30 nM

COC(=O)CCCOc1ccc2nc3c(cc2c1)n(C)c(=O)n3C
EC50 [2]: 54700 nM | IC50 [3]: 40000 nM

Oc1nc2cc3cc(OCCCCc4nnn[nH]4)ccc3[nH]c-2n1
EC50 [2]: 1010 nM | IC50 [3]: 10 nM

OCCOc1ccc2[nH]c3nc(O)nc-3cc2c1
ED50 [4]: < 10 mg/kg | IC50 [1]: > 100000 nM | EC50 [2]: 4 nM | IC50 [3]: 20 nM

CN(C(=O)CCCCOc1ccc2[nH]c3nc(O)nc-3cc2c1)C1CCCCC1
IC50 [1]: 5000 nM | EC50 [2]: 0.2 nM | IC50 [3]: 2 nM

CCOC(=O)CCCOc1ccc2c(c1)CN1CC(=O)NC1=N2
IC50 [3]: 70 nM

CCOC(=O)COc1ccc2[nH]c3nc(O)nc-3cc2c1
EC50 [2]: 7600 nM

Cn1c(O)nc2nc3ccc(OCCCCC(=O)O)cc3cc21
IC50 [1]: 10000 nM | EC50 [2]: > 100000 nM | IC50 [3]: 80 nM

O=c1[nH]c2cc3cc(OCCCS(=O)(=O)c4ccccc4)ccc3nc2[nH]1
IC50 [1]: > 100000 nM | EC50 [2]: 50 nM | IC50 [3]: 2 nM

COC(=O)CN(C(=O)CCCOc1ccc2[nH]c3nc(O)nc-3cc2c1)C1CCCCC1
ED50 [4]: 3 mg/kg | IC50 [1]: 5500 nM | EC50 [2]: 2 nM | IC50 [3]: 0.5 nM

CN(C(=O)CCCCOc1ccc2nc3nc(O)n(C)c3cc2c1)C1CCCCC1
ED50 [4]: 10 mg/kg | IC50 [1]: 60000 nM | IC50 [3]: 500 nM

CCOC(=O)CCc1ccc2[nH]c3nc(O)nc-3cc2c1
EC50 [2]: 140 nM | IC50 [3]: 600 nM

O=C(CCCCc1ccc2[nH]c3nc(O)nc-3cc2c1)N1CCCCC1
EC50 [2]: 170 nM | IC50 [3]: 60 nM

O=C(O)CCCCOc1ccc2nc3[nH]c(=O)[nH]c3cc2c1
IC50 [1]: 30000 nM | EC50 [2]: > 106000 nM

O=C(CCCOc1ccc2[nH]c3nc(O)nc-3cc2c1)NC1CCCC1
EC50 [2]: 4 nM | IC50 [3]: 20 nM

O=C(O)CCCCCOc1ccc2[nH]c3nc(O)nc-3cc2c1
IC50 [1]: 7000 nM | EC50 [2]: 950 nM | IC50 [3]: 4 nM

CN(C(=O)CCCOc1ccc2nc3c(cc2c1)n(C)c(=O)n3C)C1CCCCC1
EC50 [2]: 13400 nM | IC50 [3]: 5000 nM

CC(O)CCCOc1ccc2[nH]c3nc(O)nc-3cc2c1 (stereo unspecified)
EC50 [2]: 70 nM | IC50 [3]: 100 nM

CN(C(=O)CCCOc1ccc2nc3nc(O)n(C)c3cc2c1)C1CCCCCC1
ED50 [4]: 10 mg/kg | IC50 [1]: 7000 nM | EC50 [2]: 10 nM | IC50 [3]: 100 nM

CN(C(=O)CCCCCOc1ccc2nc3[nH]c(=O)[nH]c3cc2c1)C1CCCCC1
IC50 [1]: 7000 nM | EC50 [2]: 6 nM | IC50 [3]: 3 nM

O=C(O)C1CCN(C(=O)CCCOc2ccc3[nH]c4nc(O)nc-4cc3c2)CC1
EC50 [2]: 180 nM | IC50 [3]: 20 nM

Cn1c(=O)n(C)c2nc3ccc(OCCCC(=O)O)cc3cc21
EC50 [2]: 1250 nM | IC50 [3]: 4000 nM

COC(=O)CCCOc1ccc2nc3[nH]c(=O)n(C)c3cc2c1
IC50 [1]: 100000 nM

COC(=O)CCCCCOc1ccc2nc3[nH]c(=O)[nH]c3cc2c1
IC50 [1]: > 100000 nM | EC50 [2]: 27 nM | IC50 [3]: 60 nM

COC(=O)CCCCOc1ccc2[nH]c3nc(O)nc-3cc2c1
IC50 [1]: > 100000 nM

CCOCCOc1ccc2[nH]c3nc(O)nc-3cc2c1
EC50 [2]: 1290 nM | IC50 [3]: 50 nM

CC(=O)OCCCCOc1ccc2[nH]c3nc(O)nc-3cc2c1
EC50 [2]: 320 nM | IC50 [3]: 40 nM

O=C(CCCOc1ccc2[nH]c3nc(O)nc-3cc2c1)NC12C[C@H]3C[C@@H](C1)C[C@@H](C2)C3
ED50 [4]: 4 mg/kg | IC50 [1]: 100000 nM | EC50 [2]: 50 nM | IC50 [3]: 1 nM

N#CCCCOc1ccc2[nH]c3nc(O)nc-3cc2c1
EC50 [2]: 33 nM | IC50 [3]: 6 nM

CN(C(=O)CCCOc1ccc2nc3nc(O)n(C)c3cc2c1)C1CCCCC1
IC50 [1]: 8000 nM | EC50 [2]: 40 nM | IC50 [3]: 200 nM

O=C(CCCOc1ccc2[nH]c3nc(O)nc-3cc2c1)NC1CCCCCC1
ED50 [4]: 5.4 mg/kg | EC50 [2]: 8 nM | IC50 [3]: 10 nM

CN(C(=O)CCCOc1ccc2c(c1)CN1CC(=O)NC1=N2)C1CCCCC1 [LIXAZINONE]
EC50 [2]: 80 nM | IC50 [3]: 3 nM
